ChEMBL document CHEMBL1949569, “Galactolipids from Bauhinia racemosa as a new class of antifilarial agents against human lymphatic filarial parasite, Brugia malayi” (Eur J Med Chem, 2012)
Converted amounts (≈) assume the structure as drawn. The source made the active and inactive calls. The calls are words filed in the database; no cut-off is given here.

Columns and labels:
[1] = test system: Brugia malayi; assay: Antifilarial activity against microfilariae Brugia malayi after 48 hrs by MTT assay; format: functional, organism-based
[2] = Selectivity ratio of CC50 for african green monkey Vero cells to IC50 for adult Brugia malayi; format: ADME, cell-based
Outline: (§1)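 SI = CC50 (Vero, resazurin assay) / IC50. IC50 came from % motility inhibition of adult female worms or mf over two-fold dilutions from MIC down to 0.3 µg/mL. It was derived from a concentration vs % motility-inhibition plot.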

[3] = test system: Brugia malayi; assay: Antifilarial activity against adult Brugia malayi assessed as inhibition of motility at 15.6 ug/ml incubated for 48 hrs followed by washout measured after 1 hr in the absence of drug by microscopic analysis; format: functional
Outline: (§2)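 Single fully motile female worms from jird peritoneal cavity were exposed in duplicate wells (1000 µL RPMI 1640, antibiotics, 10% FBS) to two-fold dilutions from 31.25 µg/mL, 48 h, 37 °C, CO2. Worms were moved to drug-free medium and motility was read microscopically 1 h later. Result is % motility reduction vs untreated control.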

[4] = test system: Brugia malayi; assay: Antifilarial activity against microfilariae Brugia malayi assessed as inhibition of motility at 31.25 ug/ml incubated for 48 hrs followed by washout measured after 1 hr in the absence of drug by microscopic analysis; format: functional
Outline: (§3)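 Microfilariae came from jird peritoneal fluid passed through a 5.0 µm membrane filter. Twenty live mf per well in 200 µL medium, in duplicate, were given two-fold dilutions from 31.25 µg/mL. Incubation matched the adult worms (48 h, 37 °C, CO2). Motility was scored and reported as % reduction vs untreated control.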

[5] = test system: Brugia malayi; assay: Antifilarial activity against adult Brugia malayi at 15.6 ug/ml by MTT assay relative to control; format: functional
Outline: (§4)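 Adult female worms were recovered from jird peritoneal cavity 120–150 days after i.p. L3 inoculation. One worm per well sat in 1000 µL RPMI 1640 with antibiotics and 10% FBS, in duplicate, 48 h at 37 °C in CO2. After motility scoring, worms went through the MTT reduction assay. Result is % inhibition of MTT reduction vs untreated control.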

[6] = test system: Brugia malayi; assay: Antifilarial activity against microfilariae Brugia malayi assessed as inhibition of motility at 15.6 ug/ml incubated for 48 hrs followed by washout measured after 1 hr in the absence of drug by microscopic analysis; format: functional; outline: as §3
[7] = Selectivity ratio of CC50 for african green monkey Vero cells to IC50 for microfilariae Brugia malayi; format: ADME, cell-based; conditions: for selectivity ratio: Vero cells, read-out: Ratio CC50/IC50; outline: as §1
[8] = test system: Brugia malayi; assay: Antifilarial activity against microfilariae Brugia malayi assessed as inhibition of motility at 1.9 ug/ml incubated for 48 hrs followed by washout measured after 1 hr in the absence of drug by microscopic analysis; format: functional; outline: as §3
[9] = test system: Brugia malayi; assay: Antifilarial activity against adult Brugia malayi at 31.25 ug/ml by MTT assay relative to control; format: functional; outline: as §4
[10] = test system: Brugia malayi; assay: Antifilarial activity against adult Brugia malayi infected in jird assessed as sterilized female worm at 50 mg/kg, ip administered for 5 consecutive days measured on day 51; format: functional; conditions: route intraperitoneal
Outline: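 In the i.p.-transplanted adult B. malayi jird model, 50 mg/kg was given i.p. for 5 consecutive days, 5 animals per group. Necropsy on day 51 recovered peritoneal worms. Live females were teased in PBS pH 7.2 and uterine oocytes, eggs and mf checked microscopically for abnormality or death. Result is % sterilized females.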

[11] = test system: Brugia malayi; assay: Antifilarial activity against adult Brugia malayi assessed as inhibition of motility at 1.9 ug/ml incubated for 48 hrs followed by washout measured after 1 hr in the absence of drug by microscopic analysis; format: functional; outline: as §2
[12] = test system: Brugia malayi; assay: Antifilarial activity against adult Brugia malayi after 48 hrs by MTT assay; format: functional, organism-based; outline: as §4
[13] = test system: Brugia malayi; assay: Antifilarial activity against adult Brugia malayi assessed as inhibition of motility at 31.25 ug/ml incubated for 48 hrs followed by washout measured after 1 hr in the absence of drug by microscopic analysis; format: functional; outline: as §2
[14] = (§5) Cytotoxicity against african green monkey Vero cells after 72 hrs by resazurin dye-based fluorimetric analysis; format: cell-based; conditions: chlorocebus sabaeus, Vero cells
Outline: (§6)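 Vero cells were seeded at 10,000 per well and left overnight at 37 °C in CO2. Samples were tested in triplicate from a 300 µg/mL top concentration in 3:1 serial dilutions, with drug-free and cell-free controls. Resazurin was added after 72 h drug exposure for 2–4 h, then read at ex 536/em 588 nm. CC50 was taken from fluorescence vs concentration.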

[15] = test system: Brugia malayi; assay: Antifilarial activity against adult Brugia malayi at 1.9 ug/ml by MTT assay relative to control; format: functional; outline: as §4
[16] = test system: Brugia malayi; assay: Antifilarial activity against adult Brugia malayi at 3.9 ug/ml by MTT assay relative to control; format: functional; outline: as §4
[17] = test system: Brugia malayi; assay: Antifilarial activity against adult Brugia malayi at 7.8 ug/ml by MTT assay relative to control; format: functional; outline: as §4
[18] = test system: Brugia malayi; assay: Antifilarial activity against microfilariae Brugia malayi assessed as inhibition of motility at 3.9 ug/ml incubated for 48 hrs followed by washout measured after 1 hr in the absence of drug by microscopic analysis; format: functional; outline: as §3
[19] = test system: Brugia malayi; assay: Antifilarial activity against adult Brugia malayi assessed as inhibition of motility at 7.8 ug/ml incubated for 48 hrs followed by washout measured after 1 hr in the absence of drug by microscopic analysis; format: functional; outline: as §2
[20] = test system: Brugia malayi; assay: Antifilarial activity against adult Brugia malayi infected in jird assessed as worm mortality at 50 mg/kg, ip administered for 5 consecutive days measured on day 51; format: functional; conditions: route intraperitoneal
Outline: (§7)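 Jirds carrying intraperitoneally transplanted adult B. malayi (sub-periodic strain), 5 animals per group, dosed daily for 5 days. Killed on day 51 after a 50-day observation period. Worms recovered from the peritoneal cavity and scored microscopically for motility, death or encapsulation, giving % adulticidal activity over untreated control, mean ± SE. Live females teased in PBS pH 7.2 to score uterine-content abnormalities as sterilization.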

[21] = test system: Brugia malayi; assay: Antifilarial activity against adult Brugia malayi assessed as inhibition of motility at 3.9 ug/ml incubated for 48 hrs followed by washout measured after 1 hr in the absence of drug by microscopic analysis; format: functional; outline: as §2
[22] = test system: Brugia malayi; assay: Antifilarial activity against microfilariae Brugia malayi assessed as inhibition of motility at 7.8 ug/ml incubated for 48 hrs followed by washout measured after 1 hr in the absence of drug by microscopic analysis; format: functional; outline: as §3
[23] = test system: Brugia malayi; assay: Antifilarial activity against adult Brugia malayi infected in jird assessed as sterilized female worm at 100 mg/kg, sc administered for 5 consecutive days measured on day 51; format: functional; conditions: route subcutaneous
Outline: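 Jirds carrying i.p.-transplanted adult B. malayi got 100 mg/kg s.c. daily for 5 days, 5 animals per group. They were euthanized on day 51 and worms recovered from the peritoneal cavity. Live females were teased in PBS pH 7.2 and uterine contents examined microscopically. Any abnormal or dead oocytes, eggs or mf counted as sterilized, reported as % sterile females.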

[24] = test system: Brugia malayi; assay: Antifilarial activity against adult Brugia malayi infected in jird assessed as worm mortality at 100 mg/kg, sc administered for 5 consecutive days measured on day 51; format: functional; conditions: route subcutaneous; outline: as §7
[25] = test system: Vero; assay: as §5; format: cell-based; conditions: chlorocebus sabaeus, vero, 72 h; outline: as §6
[26] = Brugia malayi, 48 h, read-out: IC50

Compound | inhibition at 31.25 µg/mL [4] [%] | inhibition at 15.6 µg/mL [5] [%] | inhibition at 15.6 µg/mL [6] [%] | selectivity ratio [7] | MIC ([1]; Brugia malayi, 48 h) [µg/mL] | IC50 [1, 26] [µg/mL] | inhibition at 31.25 µg/mL [9] [%] | Activity [10] [%] | MIC [12] | inhibition at 31.25 µg/mL [13] [%] | CC50 at 72 h [14] [µg/mL] | inhibition at 7.8 µg/mL [17] [%] | Activity [20] [%] | inhibition at 7.8 µg/mL [22] [%] | other results
IVERMECTIN [listing 1 of 2 here] | – | – | – | – | – | – | – | – | – | – | – | – | – | – | MIC [1]: 125 µg/mL
CC/C=C\C/C=C\C/C=C\CCCCCCCC(=O)OC[C@H](CO[C@@H]1O[C@H](CO[C@H]2O[C@H](CO)[C@H](O)[C@H](O)[C@H]2O)[C@H](O)[C@H](O)[C@H]1O)OC(=O)CCCCCCC/C=C\C/C=C\C/C=C\CC | 100 | 75 | 100 | > 62.2 | 15.6 (≈ 16.6 µM) | 1.61 (≈ 1.71 µM) | 82.9 | 0 | 3.9 µg/mL (≈ 4.16 µM) | 100 | > 100 | 61.8 | -58.3 | 99 | selectivity ratio ([2]; Vero cells, read-out: Ratio CC50/IC50): > 80; inhibition at 15.6 µg/mL [3]: 100%; inhibition at 1.9 µg/mL [8]: 60%; inhibition at 1.9 µg/mL [11]: 90%; IC50 [12]: 1.25 µg/mL (≈ 1.33 µM); inhibition at 1.9 µg/mL [15]: 43.6%; inhibition at 3.9 µg/mL [16]: 52.1%; inhibition at 3.9 µg/mL [18]: 95%; inhibition at 7.8 µg/mL [19]: 100%; inhibition at 3.9 µg/mL [21]: 100%
Oc1cc(O)c2c(c1)O[C@H](c1ccc(O)c(O)c1)[C@H](O)C2 [(-)-EPICATECHIN] | 50 | – | – | – | – | – | 34.8 | – | – | 50 | – | – | – | – | –
O=C(O)c1ccc(O)c(O)c1 [PROTOCATECHUIC ACID] | 60 | – | – | – | – | – | 20.6 | – | – | 50 | – | – | – | – | –
CCCCCCCC/C=C\CCCCCCCC(=O)OC[C@H](CO[C@@H]1O[C@H](CO[C@H]2O[C@H](CO)[C@H](O)[C@H](O)[C@H]2O)[C@H](O)[C@H](O)[C@H]1O)OC(=O)CCCCCCCCCCCCCCC | 100 | 0 | 99 | > 95.2 | 31.2 (≈ 34 µM) | 1.05 (≈ 1.14 µM) | 24.6 | 0 | inactive | 50 | > 100 | 0 | -54.15 | 90 | inhibition [3]: inactive; inhibition at 3.9 µg/mL [16]: 0%; inhibition at 3.9 µg/mL [18]: 80%; inhibition [19]: inactive; inhibition [21]: inactive
CCN(CC)C(=O)N1CCN(C)CC1 [DIETHYLCARBAMAZINE] | – | – | – | – | – | – | – | – | inactive | – | – | – | – | – | MIC [1]: inactive; Activity [23]: 0%; Activity [24]: -30.5%
Oc1ccc([C@H]2Oc3cc(O)cc(O)c3C[C@H]2O)cc1 [EPIAFZELECHIN (2R,3R)(-)] | 59 | – | – | – | – | – | 14.8 | – | – | 50 | – | – | – | – | –
Oc1cc(O)c2c(c1)O[C@@H](c1ccc(O)c(O)c1)[C@H](O)C2 [(-)-CATECHIN] | 60 | – | – | – | – | – | 43.2 | – | – | 60 | – | – | – | – | –
IVERMECTIN [listing 2 of 2 here] | – | – | – | – | – | – | – | – | – | – | – | – | – | – | Ratio CC50/IC50 ([2]; vero): > 62.11; Ratio CC50/IC50 ([7]; vero): > 27.62; IC50 [1]: 3.62 µg/mL; CC50 [25]: 52.84 µg/mL
CC/C=C\C/C=C\C/C=C\CCCCCCCC(=O)OC[C@H](CO[C@@H]1O[C@H](CO[C@H]2O[C@H](CO)[C@H](O)[C@H](O)[C@H]2O)[C@H](O)[C@H](O)[C@H]1O)OC(=O)CCCCCCCCCCCCCCC | 100 | 0 | 95 | > 37 | 31.2 (≈ 34.1 µM) | 2.7 (≈ 2.95 µM) | 30 | 0 | inactive | 50 | > 100 | 0 | -45.8 | 90 | inhibition [3]: inactive; inhibition at 3.9 µg/mL [16]: 0%; inhibition at 3.9 µg/mL [18]: 70%; inhibition [19]: inactive; inhibition [21]: inactive
CCCCCCCCCCCCCCCCCCCCCCCCCCCCO [OCTACOSANOL] | 100 | 0 | 95 | > 30.7 | 31.2 (≈ 76.1 µM) | 3.26 (≈ 7.94 µM) | 32.6 | 0 | inactive | 50 | > 100 | 0 | -49.95 | 85 | inhibition [3]: inactive; inhibition [19]: inactive
